TMEM16A act – activators or potentiators of mouse TMEM16A chloride channel | HEK293 TMEM16A/YFP-H148Q/I152L, iodide quench fluorescence; hits give low values | B-score at 10 µM | hit rate 0.3% among 340,000 | AID 623877;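 active means fluorescence-ratio B-score plate-corrected deviation score at least 3 library SD below zero, with starting fluorescence score within 5 deviations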;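 further: channel opened by trigger with iodide after compound preincubation; score built on the fluorescence ratio of max minus min over baseline; more negative score means more quench and so TMEM16A activation or potentiation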
CHT block – inhibitors of human choline transporter CHT; Q9GZV3; CHT-expressing cells, membrane potential dye, choline response; hits give low values; B-score at 10 µM; hit rate 0.86% among 310,000; AID 488975;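 active means B-score over 3 SD under the library average, and starting fluorescence ratio not unusually high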;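 further: choline stimulus applied at its EC90 after an EC20 pre-addition; B-score computed on integrated fluorescence ratio after choline addition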
TMEM16A inh – inhibitors of mouse TMEM16A calcium-activated chloride channel | Q8BHY3 | HEK293 TMEM16A/YFP iodide influx fluorescence, ionomycin | normalized B-score (activity score, 25-100; higher = stronger inhibition) at 10 µM | hit rate 1.2% among 310,000 | AID 588511;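 active means ratio plate-corrected score three or more library SD toward inhibition, starting fluorescence score within five deviations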;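 further: score derived from kinetic fluorescence span divided by baseline fluorescence per well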
VIM-2 inh – inhibitors of Pseudomonas aeruginosa VIM-2 metallo-beta-lactamase | purified VIM-2, nitrocefin hydrolysis, epi-absorbance fluorescence | inhibition, % at 5.6 µM | hit rate 0.89% among 290,000;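 active means inhibition above the mean of all tested compounds plus 3 SD, cutoff set per screening run, cut at about 7.5% in these data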;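 further: red hydrolysis product quenches plate fluorescence so inhibitors raise well fluorescence; 0% = enzyme with DMSO and 100% = DMSO without enzyme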
CHT PAM – allosterically activates the human high affinity choline transporter. Q9GZV3. CHT-expressing cells, membrane potential dye, choline EC20; hits give high values; LV-AA mutant CHT in HEK293 cells. B-score at 10 µM. hit rate 0.49% among 310,000. AID 488977;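 active means initial fluorescence not abnormally high and integrated response B-score, plate-corrected, over 3 SD above library mean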
IMP-1 inh – inhibitors of Pseudomonas aeruginosa IMP-1 metallo-beta-lactamase. purified IMP-1, nitrocefin hydrolysis, epi-absorbance fluorescence. inhibition, % at 5.6 µM. hit rate 0.45% among 290,000. AID 1556;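 active means inhibition above the mean plus 3 SD of all compounds in the same screening run, cut at about 4.5% in these data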;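 further: 0% = IMP-1 with DMSO and 100% = DMSO wells lacking enzyme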
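assay system = purified recombinant IMP-1 metallo-beta-lactamase enzyme | schedule = 15 min preincubation plus 25 min reaction at 25 °C | signal = Epi-absorbance fluorescence, 480 nm excitation, 530 nm emission | read-out basis = percent inhibition from optical density relative to buffer-blank wells | controls = IMP-1 with DMSO as 0%, enzyme-free DMSO as 100%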
CHT block conf – human CHT inhibition, confirmatory screen; shares compounds with CHT block; CHT-expressing cells, choline membrane potential dye; LV-to-AA substituted CHT, HEK293 cells; CHT activity remaining % of control (hits give low values), % at 10 µM; hit rate 70% among 2,400; AID 493221;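 active means choline transporter activity left, mean of duplicates at 10 µM, below buffer-only control mean minus 3 SD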;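 further: depolarization triggered by choline at its EC90 following an EC20 pre-addition; 0% = hemicholinium-3 full block and 100% = buffer-only control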
HEK293 CHT ctr – activity in parental HEK293 cells lacking CHT | AID 493222 | hit rate 4% among 2,400 | membrane potential dye, choline response; active = decrease or increase beyond buffer ±3SD | shares compounds with CHT block | membrane potential ratio readout (active if shifted either direction beyond buffer ±3SD; no single direction) at 10 µM;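 further: parental cells lack the transporter so any hit is non-specific; ratio is peak minus trough fluorescence over baseline after EC90 choline challenge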
* hit, by the source's call; i = inactive; · = not tested or not shown. Sampled rows, rich in hits. Any-hit rate of the full collection: about 3.4%.

SMILES | TMEM16A act | CHT block | TMEM16A inh | VIM-2 inh | CHT PAM | IMP-1 inh | CHT block conf | HEK293 CHT ctr
CCC(C)C(=O)Nc1ccc(S(=O)(=O)N2CCCC2)cc1 (configuration not stated) | i | i | i | -2 | i | -3 | · | ·
O=C(N/N=C/c1cccnc1)c1ccc(CN2c3cccc4cccc(c34)S2(=O)=O)cc1 | i | -5* | i | -1 | i | -1 | i | i
Nc1ncnc2c1ncn2[C@@H]1O[C@H](CO)[C@@H](O)[C@H]1O | i | -6* | i | -1 | i | -3 | 30%* | i
O=C1c2cccc3cccc(c23)C(=O)N1CC1CCN(CC(O)COc2ccc3ccccc3c2)CC1 (configuration not stated) | i | i | i | · | i | · | · | ·
CCOC(=O)c1c(NC(=O)CSc2nnc(-c3ccccc3)o2)sc(C(C)=O)c1C | i | i | i | -1 | i | -3 | · | ·
CC(=O)Oc1ccc2ccc3ccc(C(C)=O)cc3c2c1 | i | · | · | · | · | · | · | ·
Cc1nc(-c2ccc(F)cc2)c(CC(=O)N(C)CC(=O)Nc2ccc(F)cc2)s1 | i | i | i | · | i | · | · | ·
Cc1cc(C)nc(SCc2cc(=O)c(OC(=O)c3cc([N+](=O)[O-])ccc3Cl)co2)n1 | i | -7.4* | i | -1 | i | -3 | 28%* | i
O=C(Nc1cc(F)ccc1F)C1CCCN(c2ncnc3c2nc2n3CCCCC2)C1 (configuration not stated) | i | -6* | i | 0 | i | -2 | 46%* | i
CCN(CC)C(=O)CSc1nc(-c2ccccc2)ccc1C#N | i | i | i | 0 | i | -2 | · | ·
Oc1c(Br)cc(Br)cc1/C=N/c1nc2c(s1)CCCC2 | i | -12* | i | -2 | i | -1 | 57%* | i
N#Cc1ccc(C(=O)Nn2cnnc2)cc1 | i | i | i | -2 | i | -4 | · | ·
O=C(OCC(=O)N1CCN(Cc2ccccc2)CC1)c1cc(Cl)ccc1[N+](=O)[O-] | i | · | · | · | · | · | · | ·
CSCCCNC(=O)c1ccc(OC2CCN(CCc3ccccc3)CC2)cc1 | i | -6* | i | -1 | i | -2 | 51%* | 4.8*
CCOC(=O)c1ccc(CC(=O)c2ccc(O)cc2O)o1 | i | -6* | i | -5 | i | -3 | 68%* | i
COc1cccc(N2C(=O)N(c3ccccc3)C3CS(=O)(=O)CC32)c1 (configuration not stated) | i | -4.9* | i | 2 | i | -1 | 70%* | i
CCN1CCN(c2cc(C)c3cc(NC(=S)N4CCC5(CC4)OCCO5)ccc3n2)CC1 | i | -5* | i | 0 | i | -1 | 40%* | i
CC1=NN(c2ccccc2)C(=O)/C1=C/c1ccc(-c2ccc(C)c(C(=O)O)c2)o1 | i | -6.2* | i | · | i | · | 42%* | i
COc1ccc(C(=O)Nc2nc3nccc(-c4ccccc4)n3n2)cc1 | i | -6.4* | i | 0 | i | -3 | i | i
Cc1nc2ccccc2c2oc(C(=O)N3CCN(c4ccc([N+](=O)[O-])cc4)CC3)cc12 | i | i | i | -1 | i | 2 | · | ·
O=C1c2ccccc2-c2cccnc21 | i | -6.8* | i | 4 | i | -4 | 37%* | i
O=C(CCC1CCCCC1)NCCS(=O)(=O)N1CCN(c2ccc(F)cc2)CC1 | i | i | i | · | i | · | · | ·

Assay outcomes as filed in PubChem BioAssay.
